Test results taken from ChEMBL document CHEMBL1148712, “Design, synthesis, and SAR study of a series of N-alkyl-N'-[2-(aryloxy)-5-nitrobenzenesulfonyl]ureas and -cyanoguanidine as selective antagonists of the TPalpha and TPbeta isoforms of the human thromboxane A2 receptor” (J Med Chem, 2007).

molecular target: T1, Thromboxane A2 receptor (Homo sapiens, UniProt P21731); experiment: Antagonist activity at human thromboxane A2 receptor isoform alpha expressed in HEK293 cells assessed as inhibition of U46619-induced calcium mobilization; assay type: functional, cell-based
T1 sequence (P21731 whole entry): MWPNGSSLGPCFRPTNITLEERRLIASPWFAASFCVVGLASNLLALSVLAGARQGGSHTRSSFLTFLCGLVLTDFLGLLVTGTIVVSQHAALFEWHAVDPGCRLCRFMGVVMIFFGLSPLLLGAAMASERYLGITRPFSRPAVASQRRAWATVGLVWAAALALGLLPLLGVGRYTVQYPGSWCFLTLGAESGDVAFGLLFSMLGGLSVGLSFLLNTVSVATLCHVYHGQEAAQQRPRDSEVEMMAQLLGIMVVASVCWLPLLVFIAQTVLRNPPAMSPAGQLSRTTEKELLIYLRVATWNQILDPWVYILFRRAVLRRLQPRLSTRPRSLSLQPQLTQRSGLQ
Method in brief: (§1)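 HA-tagged receptor stably overexpressed in HEK293 cells grown in DMEM with 10% FBS. Trypsinized cells washed in Krebs-HEPES pH 7.4, loaded 1 h with Fluo-4/AM (5 µg/mL), rinsed, 150 000 cells/well. Compound (10^-8 to 10^-5 M final) for 10 min before U46619 (1 µM final). Emission at 538; Triton/EGTA calibration, Kd 385 nM. IC50 by nonlinear regression, ≥3 curves.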

First: CCCCCNC(=O)NS(=O)(=O)c1cc([N+](=O)[O-])ccc1Oc1ccc(OCC)cc1
Second: CCCCCNC(=O)NS(=O)(=O)c1cc([N+](=O)[O-])ccc1Oc1ccc(OCCC)cc1
The IC50 of the first is 2-fold lower: 13600 nM for the first, 27200 nM for the second.

First: CCCCCNC(=O)NS(=O)(=O)c1cc([N+](=O)[O-])ccc1Oc1ccccc1Cl
Second: CCCCNC(=O)NS(=O)(=O)c1cc([N+](=O)[O-])ccc1Oc1ccccc1C
The IC50 of the first is 4.5-fold higher: 3060 nM for the first, 673 nM for the second.

First: CCCOc1ccc(Oc2ccc([N+](=O)[O-])cc2S(=O)(=O)NC(=O)NC(C)(C)C)cc1
Second: CC(C)(C)NC(=O)NS(=O)(=O)c1cc([N+](=O)[O-])ccc1Oc1ccc(Cl)cc1
The IC50 of the first is 3.5-fold higher: 10800 nM for the first, 3050 nM for the second. The second is the more potent here.

Going from `Cc1ccccc1Oc1ccc([N+](=O)[O-])cc1S(=O)(=O)NC(=O)NC(C)C` to `Cc1ccccc1Oc1ccc([N+](=O)[O-])cc1S(=O)(=O)NC(=O)NC(C)(C)C`, the IC50 falls from 8750 nM to 3760 nM (2.3-fold). The second is the more potent here.

Compared with `CCCCNC(=O)NS(=O)(=O)c1cc([N+](=O)[O-])ccc1Oc1cccc(C)c1`, `CCCCCNC(=O)NS(=O)(=O)c1cc([N+](=O)[O-])ccc1Oc1ccc(Cl)c(C)c1` is 1.9-fold higher in IC50: 1910 nM for the first, 3720 nM for the second.

Compared with `Cc1cccc(Oc2ccc([N+](=O)[O-])cc2S(=O)(=O)NC(=O)NC(C)C)c1`, `Cc1ccc(Oc2ccc([N+](=O)[O-])cc2S(=O)(=O)NC(=O)NC(C)C)cc1` is 3.3-fold higher in IC50: 2640 nM for the first, 8760 nM for the second. The first is the more potent here.

First: CCCCCNC(=O)NS(=O)(=O)c1cc([N+](=O)[O-])ccc1Oc1ccc(I)cc1
Second: CCCCCNC(=O)NS(=O)(=O)c1cc([N+](=O)[O-])ccc1Oc1ccc(Br)cc1
The IC50 of the first is 2.2-fold higher: 2190 nM for the first, 1010 nM for the second.

Compared with `Cc1cc(Oc2ccc([N+](=O)[O-])cc2S(=O)(=O)NC(=O)NC(C)(C)C)ccc1Cl`, `CC(C)(C)NC(=O)NS(=O)(=O)c1cc([N+](=O)[O-])ccc1Oc1ccc(I)cc1` is 2-fold higher in IC50: 1060 nM for the first, 2150 nM for the second. The first is the more potent here.

Going from `Cc1ccc(Oc2ccc([N+](=O)[O-])cc2S(=O)(=O)NC(=NC(C)(C)C)NC#N)cc1` to `CCCNC(=O)NS(=O)(=O)c1cc([N+](=O)[O-])ccc1Oc1ccc(C)cc1`, the IC50 rises from 2080 nM to 4220 nM (2-fold). The first is the more potent here.

molecular target: T1, Thromboxane A2 receptor; experiment: Antagonist activity at human thromboxane A2 receptor isoform beta expressed in HEK293 cells assessed as inhibition of U46619-induced calcium mobilization; assay type: functional, cell-based; method in brief: as §1

Going from `CCCCCNC(=O)NS(=O)(=O)c1cc([N+](=O)[O-])ccc1Oc1ccc(OCC)cc1` to `CCCCCNC(=O)NS(=O)(=O)c1cc([N+](=O)[O-])ccc1Oc1ccc(OCCC)cc1`, the IC50 rises from 749 nM to 4840 nM (6.5-fold). The first is the more potent here.

Compared with `CCCCCNC(=O)NS(=O)(=O)c1cc([N+](=O)[O-])ccc1Oc1ccccc1Cl`, `CCCCNC(=O)NS(=O)(=O)c1cc([N+](=O)[O-])ccc1Oc1ccccc1C` is 9.2-fold lower in IC50: 387 nM for the first, 42 nM for the second. The second is the more potent here.

Going from `CCCOc1ccc(Oc2ccc([N+](=O)[O-])cc2S(=O)(=O)NC(=O)NC(C)(C)C)cc1` to `CC(C)(C)NC(=O)NS(=O)(=O)c1cc([N+](=O)[O-])ccc1Oc1ccc(Cl)cc1`, the IC50 falls from 875 nM to 400 nM (2.2-fold).

Compared with `Cc1ccccc1Oc1ccc([N+](=O)[O-])cc1S(=O)(=O)NC(=O)NC(C)C`, `Cc1ccccc1Oc1ccc([N+](=O)[O-])cc1S(=O)(=O)NC(=O)NC(C)(C)C` is 2.2-fold lower in IC50: 501 nM for the first, 233 nM for the second.

Compared with `CCCCNC(=O)NS(=O)(=O)c1cc([N+](=O)[O-])ccc1Oc1cccc(C)c1`, `CCCCCNC(=O)NS(=O)(=O)c1cc([N+](=O)[O-])ccc1Oc1ccc(Cl)c(C)c1` is 3.6-fold higher in IC50: 155 nM for the first, 565 nM for the second.

First: Cc1cccc(Oc2ccc([N+](=O)[O-])cc2S(=O)(=O)NC(=O)NC(C)C)c1
Second: Cc1ccc(Oc2ccc([N+](=O)[O-])cc2S(=O)(=O)NC(=O)NC(C)C)cc1
The IC50 of the first is 4.1-fold lower: 205 nM for the first, 843 nM for the second. The first is the more potent here.

First: CCCCCNC(=O)NS(=O)(=O)c1cc([N+](=O)[O-])ccc1Oc1ccc(I)cc1
Second: CCCCCNC(=O)NS(=O)(=O)c1cc([N+](=O)[O-])ccc1Oc1ccc(Br)cc1
The IC50 of the first is 2.5-fold higher: 302 nM for the first, 120 nM for the second. The second is the more potent here.

Compared with `Cc1cc(Oc2ccc([N+](=O)[O-])cc2S(=O)(=O)NC(=O)NC(C)(C)C)ccc1Cl`, `CC(C)(C)NC(=O)NS(=O)(=O)c1cc([N+](=O)[O-])ccc1Oc1ccc(I)cc1` is 3.6-fold higher in IC50: 111 nM for the first, 401 nM for the second.

`Cc1ccc(Oc2ccc([N+](=O)[O-])cc2S(=O)(=O)NC(=NC(C)(C)C)NC#N)cc1` and `CCCNC(=O)NS(=O)(=O)c1cc([N+](=O)[O-])ccc1Oc1ccc(C)cc1` are within 1.5-fold of each other in IC50: 579 nM for the first, 448 nM for the second.

molecular target: T2, Thromboxane A2 receptor (Homo sapiens) (UniProt P21731); experiment: Ratio of IC50 for thromboxane A2 receptor isoform alpha to IC50 for thromboxane A2 receptor isoform beta; assay type: functional
T2 sequence (whole entry): T1 sequence (P21731 whole entry)
Method in brief: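 Selectivity index calculated as IC50 for TPα divided by IC50 for TPβ. Both IC50s come from U46619 (1 µM)-induced Fluo-4 [Ca2+]i assays in HEK293 cells stably overexpressing the respective isoform.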

Compared with `Cc1ccc(Oc2ccc([N+](=O)[O-])cc2S(=O)(=O)N/C(=N\C#N)NC(C)(C)C)cc1`, `CC(C)(C)NC(=O)NS(=O)(=O)c1cc([N+](=O)[O-])ccc1Oc1ccc(Cl)cc1` is higher in Ratio IC50: 3.6 for the first, 7.6 for the second.

Going from `CCCCCNC(=O)NS(=O)(=O)c1cc([N+](=O)[O-])ccc1Oc1ccc(OCC)cc1` to `CCCCCNC(=O)NS(=O)(=O)c1cc([N+](=O)[O-])ccc1Oc1ccc(OCCC)cc1`, the Ratio IC50 falls from 18.1 to 5.6.

Compared with `CCCCCNC(=O)NS(=O)(=O)c1cc([N+](=O)[O-])ccc1Oc1ccccc1Cl`, `CCCCNC(=O)NS(=O)(=O)c1cc([N+](=O)[O-])ccc1Oc1ccccc1C` is higher in Ratio IC50: 7.9 for the first, 16.1 for the second.

Compared with `CCCOc1ccc(Oc2ccc([N+](=O)[O-])cc2S(=O)(=O)NC(=O)NC(C)(C)C)cc1`, `CC(C)(C)NC(=O)NS(=O)(=O)c1cc([N+](=O)[O-])ccc1Oc1ccc(I)cc1` is lower in Ratio IC50: 12.3 for the first, 5.4 for the second.

Going from `Cc1ccccc1Oc1ccc([N+](=O)[O-])cc1S(=O)(=O)NC(=O)NC(C)C` to `Cc1ccccc1Oc1ccc([N+](=O)[O-])cc1S(=O)(=O)NC(=O)NC(C)(C)C`, the Ratio IC50 falls from 17.5 to 16.1.

Going from `Cc1ccc(Nc2ccc([N+](=O)[O-])cc2S(=O)(=O)NC(=O)NC(C)(C)C)cc1` to `Cc1cc(Oc2ccc([N+](=O)[O-])cc2S(=O)(=O)NC(=O)NC(C)(C)C)ccc1Cl`, the Ratio IC50 rises from 6.01 to 9.6.

First: CCCCNC(=O)NS(=O)(=O)c1cc([N+](=O)[O-])ccc1Oc1cccc(C)c1
Second: CCCCCNC(=O)NS(=O)(=O)c1cc([N+](=O)[O-])ccc1Oc1ccc(Cl)c(C)c1
The Ratio IC50 of the first is higher: 12.3 for the first, 6.6 for the second.

Compared with `Cc1cccc(Oc2ccc([N+](=O)[O-])cc2S(=O)(=O)NC(=O)NC(C)C)c1`, `Cc1ccc(Oc2ccc([N+](=O)[O-])cc2S(=O)(=O)NC(=O)NC(C)C)cc1` is lower in Ratio IC50: 12.9 for the first, 10.4 for the second.

Compared with `CCCCCNC(=O)NS(=O)(=O)c1cc([N+](=O)[O-])ccc1Oc1ccc(I)cc1`, `CCCCCNC(=O)NS(=O)(=O)c1cc([N+](=O)[O-])ccc1Oc1ccc(Br)cc1` is higher in Ratio IC50: 7.2 for the first, 8.4 for the second.

Molecule `CCCNC(=O)NS(=O)(=O)c1cc([N+](=O)[O-])ccc1Oc1ccc(C)cc1` has a Ratio IC50 of 9.4.
